Reference: ChEMBL document CHEMBL1148409, “In vitro structure-activity relationship and in vivo studies for a novel class of cyclooxygenase-2 inhibitors: 5-aryl-2,2-dialkyl-4-phenyl-3(2H)furanone derivatives” (J Med Chem, 2004)
pIC50: −log10 of the molar value.

Columns and labels:
[1] = molecular target: T1, Prostaglandin G/H synthase 1 (Mus musculus, UniProt P22437); test: In vitro inhibitory activity against prostaglandin G/H synthase 1 using mouse peritoneal macrophage method
T1 sequence (P22437 whole entry): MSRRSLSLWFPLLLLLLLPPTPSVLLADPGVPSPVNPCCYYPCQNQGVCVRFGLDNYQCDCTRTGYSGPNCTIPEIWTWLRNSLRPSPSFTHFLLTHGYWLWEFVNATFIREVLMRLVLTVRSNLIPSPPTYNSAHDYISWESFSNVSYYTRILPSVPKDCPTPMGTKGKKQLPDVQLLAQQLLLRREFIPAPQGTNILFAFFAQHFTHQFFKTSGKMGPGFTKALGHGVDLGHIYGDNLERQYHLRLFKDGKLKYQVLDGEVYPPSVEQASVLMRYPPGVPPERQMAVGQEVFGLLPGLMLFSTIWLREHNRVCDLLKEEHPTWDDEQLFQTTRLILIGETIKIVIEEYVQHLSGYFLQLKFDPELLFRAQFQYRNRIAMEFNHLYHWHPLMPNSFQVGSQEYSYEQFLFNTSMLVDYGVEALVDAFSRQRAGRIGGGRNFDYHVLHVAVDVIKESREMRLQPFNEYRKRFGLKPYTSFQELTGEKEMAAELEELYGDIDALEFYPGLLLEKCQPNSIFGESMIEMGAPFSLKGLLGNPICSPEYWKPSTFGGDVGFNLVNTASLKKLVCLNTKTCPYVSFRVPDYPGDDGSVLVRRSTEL
How it was run: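 Freshly harvested mouse peritoneal macrophages were the enzyme source. Cells were preincubated 10 min at 37 °C with inhibitor in DMSO, then stimulated with calcium ionophore A23187 for 10 min. The reaction was stopped with indomethacin in 0.1% BSA buffer and centrifuged, and supernatant TXB₂ was measured by ELISA.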

[2] = molecular target: T2, Prostaglandin G/H synthase 2 (Mus musculus, UniProt Q05769); test: In vitro inhibitory activity against prostaglandin G/H synthase 2 using mouse peritoneal macrophage method
T2 sequence (Q05769 whole entry): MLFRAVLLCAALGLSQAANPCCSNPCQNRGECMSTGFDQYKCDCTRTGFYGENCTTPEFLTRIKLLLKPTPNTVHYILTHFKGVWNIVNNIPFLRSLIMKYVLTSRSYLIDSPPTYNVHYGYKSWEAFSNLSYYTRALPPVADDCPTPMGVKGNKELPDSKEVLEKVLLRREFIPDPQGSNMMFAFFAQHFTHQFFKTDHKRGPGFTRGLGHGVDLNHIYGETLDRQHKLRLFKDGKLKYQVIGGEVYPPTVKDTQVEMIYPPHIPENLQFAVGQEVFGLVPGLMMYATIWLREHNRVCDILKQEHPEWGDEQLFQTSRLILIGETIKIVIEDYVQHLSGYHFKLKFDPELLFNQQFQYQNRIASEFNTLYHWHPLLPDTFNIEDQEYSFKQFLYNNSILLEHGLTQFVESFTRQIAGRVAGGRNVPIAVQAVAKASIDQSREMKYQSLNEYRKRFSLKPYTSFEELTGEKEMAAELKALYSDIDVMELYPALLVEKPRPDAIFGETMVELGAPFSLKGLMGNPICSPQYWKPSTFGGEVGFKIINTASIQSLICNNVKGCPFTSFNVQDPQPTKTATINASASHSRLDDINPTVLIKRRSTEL

Rattus norvegicus [3] = test: Inhibition of carrageenan-induced rat foot oedema following 3 mg/kg administration.; assay type: functional
How it was run: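 Male SD rats (160 ~ 190 g) were fasted overnight and given compound in 1% methylcellulose by oral gavage, at least 5 animals per group. One hour later, 0.05 mL of 1% carrageenan in saline was injected subplantar into the right hindpaw. Paw swelling was measured by plethysmometer 4 h after dosing and expressed as % inhibition.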

Rattus norvegicus [4] = test: Antiinflammatory activity was determined by measuring adjuvant-induced arthritis in rats using therapeutic method; dose administered daily once; assay type: functional
How it was run: (§1)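 Therapeutic adjuvant arthritis in male SD rats (160 ~ 190 g). On day 0, 0.1 mL of 1% heat-killed M. butyricum in incomplete Freund's adjuvant was injected subplantar into the right hindpaw. On day 14, rats with left hindpaw swelling over 0.37 mL were selected and randomized. Daily treatment ran from day 14 to day 22, and % inhibition was taken from day-22 foot volumes.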

Rattus norvegicus [5] = test: Antiinflammatory activity was determined by measuring adjuvant-induced arthritis in rats using preventive method; Range is 0.1~0.2 (dose administered daily twice); assay type: functional
How it was run: (§2)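 Preventive adjuvant arthritis in male Lewis rats (200 ~ 210 g), 10 per group. On day 0, 0.1 mL of 1% heat-killed M. butyricum in incomplete Freund's adjuvant was injected subplantar into the right hindpaw. Oral gavage dosing ran from day -1 to day 16. Left hindpaw volume was measured by plethysmometer on day 17, and % inhibition versus control was calculated.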

Rattus norvegicus [6] = test: Ability of compound to cause gastric ulcerogenicity was determined in rats at 30 mg/kg when administered daily once; assay type: functional, Stomach
How it was run: (§3)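 Male SD rats (130 ~ 140 g) were dosed by oral gavage for 7 days, with compound suspended in 1% methylcellulose. Rats were fasted overnight before necropsy and killed 4 h after the last dose. Stomachs were scored for ulceration on a scale where 1 is an apparently normal stomach and 2 is pinpoint ulcers only.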

Rattus norvegicus [7] = test: Antiinflammatory activity was determined by measuring adjuvant-induced arthritis in rats using preventive method; Range is 0.2~0.3 (dose administered daily twice ); assay type: functional; how it was run: as §2
Rattus norvegicus [8] = test: Antiinflammatory activity was determined by measuring adjuvant-induced arthritis in rats using therapeutic method; (dose administered daily once); assay type: functional; how it was run: as §1
Rattus norvegicus [9] = test: Antiinflammatory activity was determined by measuring adjuvant-induced arthritis in rats using therapeutic method; dose administered daily twice; assay type: functional; how it was run: as §1
Rattus norvegicus [10] = test: Antiinflammatory activity was determined by measuring adjuvant-induced arthritis in rats using preventive method; dose administered daily twice; assay type: functional; how it was run: as §2
Rattus norvegicus [11] = test: Ability of compound to cause gastric ulcerogenicity was determined in rats at 5 mg/kg when administered daily once; assay type: functional, Stomach; how it was run: as §3
Rattus norvegicus [12] = test: Antiinflammatory activity was determined by measuring adjuvant-induced arthritis in rats using preventive method; dose administered daily once; assay type: functional; how it was run: as §2
Rattus norvegicus [13] = test: Ability of compound to cause gastric ulcerogenicity was determined in rats at 5 mg/kg; assay type: functional, Stomach; how it was run: as §3

Compound	pIC50 [1]	pIC50 [2]	inhibition in vivo at 3 mg/kg (Rattus norvegicus [3]) [%]	also measured
CC1(C)OC(c2ccc(S(C)(=O)=O)cc2)=C(c2cccnc2)C1=O	4.54	5.84		
CC1(C)OC(c2ccc(S(N)(=O)=O)cc2)=C(c2ccccc2)C1=O	6.75	7.63		
CCC1(C)OC(c2ccc(S(C)(=O)=O)cc2)=C(c2cc(Cl)cc(Cl)c2)C1=O (stereo unspecified)	4.33	7.15		
Cc1cccc(C2=C(c3ccc(S(C)(=O)=O)cc3)OC3(CCCCC3)C2=O)c1	5.12			
CCC1(C)OC(c2ccc(S(C)(=O)=O)cc2)=C(c2cccc(Cl)c2)C1=O (stereo unspecified)			23	
Cn1cc(C2=C(c3ccc(S(N)(=O)=O)cc3)OC(C)(C)C2=O)cn1			29	
CC1(C)OC(c2ccc(S(N)(=O)=O)cc2)=C(c2ccc(F)c(F)c2)C1=O	5.30	7.73		
CC1(C)OC(c2ccc(S(N)(=O)=O)cc2F)=C(c2cc(F)cc(F)c2)C1=O			32	
CC1(C)OC(c2ccc(S(C)(=O)=O)cc2)=C(c2ccc(F)c(Cl)c2)C1=O	5.12	6.12	31	
CC1(C)OC(c2ccc(S(N)(=O)=O)cc2F)=C(c2ccccc2)C1=O	4.26			
Cc1cccc(C2=C(c3ccc(S(C)(=O)=O)cc3)OC3(CCCC3)C2=O)c1			26	
CC1(C)OC(c2ccc(S(C)(=O)=O)cc2)=C(c2cccc(Cl)c2)C1=O			16	
CC1(C)OC(c2ccc(S(C)(=O)=O)cc2)=C(c2ccc(Br)cc2)C1=O	7.15	7.15		
CC1(C)OC(c2ccc(S(N)(=O)=O)c(F)c2)=C(c2cccc(F)c2)C1=O			27	
CS(=O)(=O)c1ccc(C2=C(c3ccccc3)C(=O)C3(CCCCC3)O2)cc1	4.58	5.28		
CC1(C)OC(c2ccc(S(N)(=O)=O)c(F)c2)=C(c2cc(F)cc(F)c2)C1=O			31	
CC1(C)OC(c2ccc(S(C)(=O)=O)c(F)c2)=C(c2cccc(Cl)c2)C1=O			28	
CC1(C)OC(c2ccc(S(C)(=O)=O)c(F)c2)=C(c2cc(F)cc(F)c2)C1=O				ED50 (Rattus norvegicus [4]): > 0.1 mg/kg/day
CCC1(C)OC(c2ccc(S(C)(=O)=O)cc2)=C(c2cccc(C(F)(F)F)c2)C1=O (stereo unspecified)	4.63			
CC1(C)OC(c2ccc(S(N)(=O)=O)cc2)=C(c2ccsc2)C1=O	4.86	6.46		

Compound	pIC50 [1]	pIC50 [2]	inhibition in vivo at 3 mg/kg (Rattus norvegicus [3]) [%]	also measured
CC(=O)c1ccc(C2=C(c3ccc(S(N)(=O)=O)cc3)OC(C)(C)C2=O)cc1	6.17	7.47	26	
CC1(C)OC(c2ccc(S(N)(=O)=O)cc2)=C(c2cccc(C(F)(F)F)c2)C1=O	5.70	7.57		
Cn1cc(C2=C(c3ccc(S(C)(=O)=O)cc3)OC(C)(C)C2=O)cn1	4.06	5.84	36	ED50 (Rattus norvegicus [4]): ~0.3 mg/kg/day
CCCCc1ccc(C2=C(c3ccc(S(C)(=O)=O)cc3)OC(C)(C)C2=O)cc1			8	
CC(=O)c1ccc(C2=C(c3ccc(S(C)(=O)=O)cc3)OC(C)(C)C2=O)cc1				ED50 (Rattus norvegicus [5]): 0.1 mg/kg/day
CS(=O)(=O)c1ccc(C2=C(c3cccc(F)c3)C(=O)C3(CCCC3)O2)cc1	5.11	5.11		
CCC1(CC)OC(c2ccc(S(C)(=O)=O)cc2)=C(c2ccccc2)C1=O	4.09	4.87		
CCC1(CC)OC(c2ccc(S(C)(=O)=O)cc2)=C(c2cccc(C)c2)C1=O	4.58	5.89		
CC1(C)OC(c2ccc(S(N)(=O)=O)cc2)=C(c2cccc(Cl)c2)C1=O			39	ED50 (Rattus norvegicus [4]): 0.03 mg/kg/day
CC1(C)OC(c2ccc(S(C)(=O)=O)cc2)=C(c2cccc(F)c2)C1=O			36	Activity (Rattus norvegicus [6]): 1.8; ED50 (Rattus norvegicus [7]): 0.3 mg/kg/day; ED50 (Rattus norvegicus [8]): 0.07 mg/kg/day
CC1(C)OC(c2ccc(S(C)(=O)=O)cc2)=C(c2cc(F)cc(F)c2)C1=O			34	Activity (Rattus norvegicus [6]): 1.8
CC(=O)c1cccc(C2=C(c3ccc(S(C)(=O)=O)cc3)OC(C)(C)C2=O)c1			22	
CC1(C)OC(c2ccc(S(C)(=O)=O)cc2)=C(c2cccc(C(F)(F)F)c2)C1=O			31	
Cc1ccc(-c2cc(C(F)(F)F)nn2-c2ccc(S(N)(=O)=O)cc2)cc1 [CELECOXIB]			34	ED50 (Rattus norvegicus [9]): 0.37 mg/kg/day
Cc1ccc(-c2ncc(Cl)cc2-c2ccc(S(C)(=O)=O)cc2)cn1 [ETORICOXIB]				ED50 (Rattus norvegicus [10]): 0.7 mg/kg/day
COc1ccc2c(c1)c(CC(=O)O)c(C)n2C(=O)c1ccc(Cl)cc1 [INDOMETHACIN]			45	Activity (Rattus norvegicus [11]): 3.5
Cc1cnc(NC(=O)C2=C(O)c3ccccc3S(=O)(=O)N2C)s1 [MELOXICAM]				ED50 (Rattus norvegicus [12]): 0.28 mg/kg/day
CC1(C)OC(c2ccc(S(N)(=O)=O)cc2)=C(c2cccc(F)c2)C1=O [POLMACOXIB]	6.08	8.08	47	Activity (Rattus norvegicus [13]): 1.5; ED50 (Rattus norvegicus [10]): 0.1 mg/kg/day; ED50 (Rattus norvegicus [4]): 0.02 mg/kg/day; ED50 (Rattus norvegicus [9]): 0.01 mg/kg/day
CS(=O)(=O)c1ccc(C2=C(c3ccccc3)C(=O)OC2)cc1 [ROFECOXIB]				ED50 (Rattus norvegicus [10]): 0.74 mg/kg/day
Cc1onc(-c2ccccc2)c1-c1ccc(S(N)(=O)=O)cc1 [VALDECOXIB]				ED50 (Rattus norvegicus [9]): 0.032 mg/kg/day
